One block for each compound: values may come before it.
Columns and labels:
[1] = Inhibition of HIV1 NL4-3 gp160 assessed as inhibition of interaction between gp120 and host CD4 receptor by cell-cell fusion assay; set-up: species or system Human immunodeficiency virus 1
[2] = test system: Human immunodeficiency virus 1; assay: Antiviral activity against Human immunodeficiency virus 1 NL4-3 infected HeLaP4 cells after 5 days by beta-galactosidase reporter assay; type: functional, organism-based; details: Human immunodeficiency virus 1, NL4-3, HeLaP4, 120 h
Method in brief: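 HeLa-P4 cells were premixed with NL4-3 virus and added at 10^5 cells/mL to wells containing diluted compound. Plates were incubated for 5 days at 37 °C in humidified 5% CO₂. Infection was quantified with a β-galactosidase reporter assay.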

[3] = Clearance in rat at 1 mg/kg, iv and 1 mg/kg, po; type: ADME, organism-based; details: in vivo
Rattus norvegicus [4] = assay: Unbound clearance in rat at 1 mg/kg, iv and 1 mg/kg, po; type: ADME, organism-based; details: in vivo
Rattus norvegicus [5] = assay: Unbound volume of distribution in rat at 1 mg/kg, iv and 1 mg/kg, po; type: ADME, organism-based; details: in vivo
[6] = Bioavailability in rat at 1 mg/kg; type: ADME, organism-based; details: in vivo
[7] = Fraction of compound absorbed in rat at 1 mg/kg, iv and 1 mg/kg, po; type: ADME, organism-based; details: in vivo, read-out: Fabs
[8] = Half life in rat at 1 mg/kg, iv and 1 mg/kg, po; type: ADME, organism-based; details: in vivo
[9] = test system: Human immunodeficiency virus 1; assay: Antiviral activity against Human immunodeficiency virus 1 isolate 04-116871_VL_781.69; type: functional
Method in brief: (§1)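 Testing against these strains was contracted out and used the PhenoSense phenotypic antiviral assay.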

[10] = test system: Human immunodeficiency virus 1; assay: Antiviral activity against Human immunodeficiency virus 1 HXB2; type: functional; method in brief: as §1
[11] = test system: Human immunodeficiency virus 1; assay: Antiviral activity against Human immunodeficiency virus 1 JRCSF; type: functional, Human immunodeficiency virus type 1 (JRCSF ISOLATE); method in brief: as §1
[12] = test system: Human immunodeficiency virus 1; assay: Antiviral activity against Human immunodeficiency virus 1 isolate 04-116884_VL_328.45; type: functional; method in brief: as §1
[13] = test system: Human immunodeficiency virus 1; assay: Antiviral activity against Human immunodeficiency virus 1 isolate 04-116873_VL_754.51; type: functional; method in brief: as §1
[14] = test system: Human immunodeficiency virus 1; assay: Antiviral activity against Human immunodeficiency virus 1 isolate 04-116877_VL_938.28; type: functional; method in brief: as §1
[15] = test system: Human immunodeficiency virus 1; assay: Antiviral activity against Human immunodeficiency virus 1 isolate 04-116870_VL_181.51; type: functional; method in brief: as §1
[16] = test system: Human immunodeficiency virus 1; assay: Antiviral activity against Human immunodeficiency virus 1 isolate 04-116868_VL_518.14; type: functional; method in brief: as §1
[17] = test system: Human immunodeficiency virus 1; assay: Antiviral activity against Human immunodeficiency virus 1 isolate 04-116889_VL_440.85; type: functional; method in brief: as §1
[18] = test system: Human immunodeficiency virus 1; assay: Antiviral activity against Human immunodeficiency virus 1 isolate 04-116874_VL_560.34; type: functional; method in brief: as §1
[19] = test system: Human immunodeficiency virus 1; assay: Antiviral activity against Human immunodeficiency virus 1 isolate 04-116882_VL_624.75; type: functional; method in brief: as §1
[20] = test system: Human immunodeficiency virus 1; assay: Antiviral activity against Human immunodeficiency virus 1 isolate 04-116878_VL_241.32; type: functional; method in brief: as §1
[21] = test system: Human immunodeficiency virus 1; assay: Antiviral activity against Human immunodeficiency virus 1 isolate 04-116880_VL_696.65; type: functional; method in brief: as §1
[22] = test system: Human immunodeficiency virus 1; assay: Antiviral activity against Human immunodeficiency virus 1 isolate 04-116883_VL_432.63; type: functional; method in brief: as §1
[23] = test system: Human immunodeficiency virus 1; assay: Antiviral activity against Human immunodeficiency virus 1 isolate 04-116886_VL_578.66; type: functional; method in brief: as §1
[24] = test system: Human immunodeficiency virus 1; assay: Antiviral activity against Human immunodeficiency virus 1 isolate 04-116888_VL_113.66; type: functional; method in brief: as §1
[25] = test system: Human immunodeficiency virus 1; assay: Antiviral activity against Human immunodeficiency virus 1 isolate 04-116892_VL_534.93; type: functional; method in brief: as §1
[26] = test system: Human immunodeficiency virus 1; assay: Antiviral activity against Human immunodeficiency virus 1 isolate 04-116869_VL_833.52; type: functional; method in brief: as §1
[27] = test system: Human immunodeficiency virus 1; assay: Antiviral activity against Human immunodeficiency virus 1 isolate 04-116890_VL_781.45; type: functional; method in brief: as §1
[28] = test system: Human immunodeficiency virus 1; assay: Antiviral activity against Human immunodeficiency virus 1 isolate 04-116885_VL_530.54; type: functional; method in brief: as §1
[29] = test system: Human immunodeficiency virus 1; assay: Antiviral activity against Human immunodeficiency virus 1 isolate 04-116875_VL_279.69; type: functional; method in brief: as §1
[30] = test system: Human immunodeficiency virus 1; assay: Antiviral activity against Human immunodeficiency virus 1 isolate 04-116879_VL_988.03; type: functional; method in brief: as §1
[31] = test system: Human immunodeficiency virus 1; assay: Antiviral activity against Human immunodeficiency virus 1 isolate 04-116881_VL_338.52; type: functional; method in brief: as §1
[32] = test system: Human immunodeficiency virus 1; assay: Antiviral activity against Human immunodeficiency virus 1 isolate 04-116893_VL_193.95; type: functional; method in brief: as §1
[33] = test system: Human immunodeficiency virus 1; assay: Antiviral activity against Human immunodeficiency virus 1 isolate 04-116867_VL_837.51; type: functional; method in brief: as §1
[34] = test system: Human immunodeficiency virus 1; assay: Antiviral activity against Human immunodeficiency virus 1 isolate 04-116876_VL_969.72; type: functional; method in brief: as §1
[35] = test system: Human immunodeficiency virus 1; assay: Antiviral activity against Human immunodeficiency virus 1 isolate 04-116872_VL_186.32; type: functional; method in brief: as §1
[36] = Metabolic stability in human liver microsomes assessed as half life; type: ADME, Microsome

SMILES: CNC(=O)c1nccc2c(O[C@@H](C)C(=O)N3CCN(C(=O)c4ccccc4)C[C@H]3C)ccc(F)c12
IC50 [1]: 31 nM | IC50 [2]: 20 nM

SMILES: CNC(=O)c1cc(OC)c(O[C@@H](C)C(=O)N2CCN(c3nccc4[nH]cnc34)C[C@H]2C)cn1
IC50 [1]: 24 nM | IC50 [2]: 7 nM

SMILES: CNC(=O)c1nccc2c(O[C@@H](C)C(=O)N3CCN(C(=O)c4ccccc4)C[C@H]3C)cccc12
IC50 [1]: 21 nM | IC50 [2]: 1.5 nM | clearance [3]: 41 mL/min/kg | CL free (Rattus norvegicus [4]): 90 mL/min/kg | Vdu (Rattus norvegicus [5]): 3.5 L/kg | bioavailability [6]: 45% | Fa [7]: 55% | half-life [8]: 30 min

SMILES: CNC(=O)c1ccc2c(O[C@@H](C)C(=O)N3CCN(C(=O)c4ccccc4)C[C@H]3C)cccc2n1
IC50 [1]: 78 nM | IC50 [2]: > 4000 nM

SMILES: CNC(=O)c1cc(OC)c(O[C@@H](C)C(=O)N2CCN(C(=O)c3ccccc3)C[C@H]2C)cn1
IC90 [9]: 9 nM | IC50 [1]: 14 nM | Vdu (Rattus norvegicus [5]): 2.2 L/kg | Fa [7]: 100% | IC90 [10]: 13 nM | IC90 [11]: 4 nM | IC90 [12]: 9 nM | IC90 [13]: 21 nM | IC90 [14]: 21 nM | IC90 [15]: 44 nM | IC90 [16]: 26 nM | IC90 [17]: 56 nM | IC90 [18]: 71 nM | IC90 [19]: 106 nM | IC90 [20]: > 2220 nM | IC90 [21]: > 2220 nM | IC90 [22]: > 2220 nM | IC90 [23]: > 2220 nM | IC90 [24]: > 2220 nM | IC90 [25]: > 2220 nM | IC90 [26]: 122 nM | IC90 [27]: 170 nM | IC90 [28]: 178 nM | IC90 [29]: 213 nM | IC90 [30]: 242 nM | IC90 [31]: 299 nM | IC90 [32]: 354 nM | IC90 [33]: 383 nM | IC90 [34]: 436 nM | IC90 [35]: > 2220 nM

SMILES: CNc1nccc2c(O[C@@H](C)C(=O)N3CCN(C(=O)c4ccccc4)C[C@H]3C)cccc12
IC50 [1]: 61 nM

SMILES: Cc1nc2c(OC(C)C(=O)N3CCN(C(=O)c4ccccc4)C[C@H]3C)cccc2o1 (some centres undefined)
IC50 [1]: 2040 nM

Continued, values first:

IC50 [1]: 24 nM | IC50 [2]: 6 nM
SMILES: CNC(=O)c1cc(OC)c(O[C@@H](C)C(=O)N2CCN(c3nccc4[nH]ncc34)C[C@H]2C)cn1

IC50 [1]: 21200 nM
SMILES: CNC(=O)c1ccc(O[C@@H](C)C(=O)N2CCN(C(=O)c3ccccc3)C[C@H]2C)c2ccncc12

IC50 [1]: 1260 nM
SMILES: CNC(=O)c1ccc(O[C@@H](C)C(=O)N2CCN(C(=O)c3ccccc3)C[C@H]2C)c2cccnc12

IC50 [1]: 99 nM | IC50 [2]: 271 nM
SMILES: CC(Oc1cccc2ncccc12)C(=O)N1CCN(C(=O)c2ccccc2)C[C@H]1C (some centres undefined)

IC90 [9]: 0.5 nM | IC50 [1]: 0.29 nM | IC50 [2]: 0.12 nM | clearance [3]: 48 mL/min/kg | CL free (Rattus norvegicus [4]): 198 mL/min/kg | Vdu (Rattus norvegicus [5]): 9.4 L/kg | bioavailability [6]: 21% | Fa [7]: 100% | half-life [8]: 30 min | half-life [36]: 4 min | IC90 [10]: 1.4 nM | IC90 [11]: 0.3 nM | IC90 [12]: 0.8 nM | IC90 [13]: 1.3 nM | IC90 [14]: 2 nM | IC90 [15]: 6 nM | IC90 [16]: 1 nM | IC90 [17]: 5 nM | IC90 [18]: 5 nM | IC90 [19]: 3 nM | IC90 [20]: 230 nM | IC90 [21]: 276 nM | IC90 [22]: > 666 nM | IC90 [23]: 120 nM | IC90 [24]: 324 nM | IC90 [25]: 199 nM | IC90 [26]: 24 nM | IC90 [27]: 144 nM | IC90 [28]: 8 nM | IC90 [29]: 14 nM | IC90 [30]: 8 nM | IC90 [31]: 201 nM | IC90 [32]: 23 nM | IC90 [33]: 40 nM | IC90 [34]: 37 nM | IC90 [35]: 36 nM
SMILES: CNC(=O)c1cc(OC)c(O[C@@H](C)C(=O)N2CCN(c3nccc4ccccc34)C[C@H]2C)cn1

IC50 [1]: 29 nM | IC50 [2]: 126 nM
SMILES: CNC(=O)c1cc(OC)c(O[C@@H](C)C(=O)N2CCN(c3nccc4ncccc34)C[C@H]2C)cn1

IC50 [1]: 103 nM | IC50 [2]: 492 nM
SMILES: CC(Oc1cccc2cnccc12)C(=O)N1CCN(C(=O)c2ccccc2)C[C@H]1C (some centres undefined)

IC50 [1]: 834 nM
SMILES: Cc1nc2c(OC(C)C(=O)N3CCN(C(=O)c4ccccc4)C[C@H]3C)cccc2[nH]1 (some centres undefined)

IC50 [1]: 493 nM
SMILES: CC(Oc1cccc2nccnc12)C(=O)N1CCN(C(=O)c2ccccc2)C[C@H]1C (some centres undefined)
